Test results published in ChEMBL document CHEMBL1287642, “Synthesis, antiviral activity and cytotoxicity evaluation of Schiff bases of some 2-phenyl quinazoline-4(3)H-ones” (Eur J Med Chem, 2010).
Converted amounts (≈) assume the structure as drawn. The source made the active and inactive calls. No cut-off for these calls is given here.

How the values were obtained:
[1] = Cytotoxicity against human HEL cells assessed as minimum concentration required to cause microscopically detectable alteration after 2 days; format: cell-based; details: read-out: Activity
Human alphaherpesvirus 1 [2] = assay: Antiviral activity against Herpes simplex virus-1 KOS infected in human HEL cells assessed as protection against virus-induced cytopathogenicity after 2 days; format: functional, organism-based; details: Human alphaherpesvirus 1, KOS, 48 h
Human alphaherpesvirus 2 = assay: Antiviral activity against Herpes simplex virus-2 G infected in human HEL cells assessed as protection against virus-induced cytopathogenicity after 2 days; format: functional, organism-based; details: Human alphaherpesvirus 2, strain G, 48 h
[3] = tested on: Vesicular stomatitis virus; assay: Antiviral activity against Vesicular stomatitis virus infected in human HEL cells assessed as protection against virus-induced cytopathogenicity after 2 days; format: functional, organism-based; details: 48 h
Human alphaherpesvirus 1 [4] = assay: Antiviral activity against acyclovir-resistant TK deficient Herpes simplex virus-1 KOS infected in human HEL cells assessed as protection against virus-induced cytopathogenicity after 2 days; format: functional, organism-based; details: Human alphaherpesvirus 1, KOS, 48 h
[5] = Cytotoxicity against african green monkey Vero cells assessed as minimum concentration required to cause microscopically detectable alteration after 2 days; format: cell-based; details: chlorocebus sabaeus, read-out: Activity
Human respirovirus 3 = assay: Antiviral activity against Para influenza-3 virus infected in african green monkey Vero cells assessed as protection against virus-induced cytopathogenicity after 2 days; format: functional, organism-based; details: Human respirovirus 3, Vero, 48 h
[6] = tested on: Mammalian orthoreovirus 1; assay: Antiviral activity against Reovirus-1 infected in african green monkey Vero cells assessed as protection against virus-induced cytopathogenicity after 2 days; format: functional, organism-based; details: Mammalian orthoreovirus 1, Vero, 48 h
Sindbis virus [7] = assay: Antiviral activity against Sindbis virus infected in african green monkey Vero cells assessed as protection against virus-induced cytopathogenicity after 2 days; format: functional, organism-based; details: 48 h
Coxsackievirus B4 [8] = assay: Antiviral activity against Coxsackie virus B4 infected in african green monkey Vero cells assessed as protection against virus-induced cytopathogenicity after 2 days; format: functional, organism-based; details: Enterovirus B, 48 h
Punta Toro virus [9] = assay: Antiviral activity against Punta Toro virus infected in african green monkey Vero cells assessed as protection against virus-induced cytopathogenicity after 2 days; format: functional, organism-based; details: 48 h
[10] = Cytotoxicity against cat CRFK cells by MTS assay; format: cell-based, Felis catus; details: crfk
Method in brief: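 In uninfected CRFK cells, the 50% cytotoxic concentration was derived from cell viability measured by the colorimetric formazan-based MTS assay.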

[11] = tested on: Feline infectious peritonitis virus; assay: Antiviral activity against Feline coronavirus FIPV infected in cat CRFK cells assessed as protection against virus-induced cytopathogenicity after 2 days by MTS assay; format: functional, cell-based; details: Alphacoronavirus 1, CRFK, 48 h
Felid alphaherpesvirus 1 = assay: Antiviral activity against Feline herpes virus infected in cat CRFK cells assessed as protection against virus-induced cytopathogenicity after 2 days by MTS assay; format: functional, organism-based; details: Felid alphaherpesvirus 1, CRFK, 48 h
[12] = Cytotoxicity against human HeLa cells assessed as minimum concentration required to cause microscopically detectable alteration after 2 days; format: cell-based; details: read-out: Activity
[13] = tested on: Vesicular stomatitis virus; assay: Antiviral activity against Vesicular stomatitis virus infected in human HeLa cells assessed as protection against virus-induced cytopathogenicity after 2 days; format: functional, organism-based; details: 48 h
Coxsackievirus B4 [14] = assay: Antiviral activity against Coxsackie virus B4 infected in human HeLa cells assessed as protection against virus-induced cytopathogenicity after 2 days; format: functional, organism-based; details: Enterovirus B, 48 h
[15] = tested on: Respiratory syncytial virus; assay: Antiviral activity against Respiratory syncytial virus infected in human HeLa cells assessed as protection against virus-induced cytopathogenicity after 2 days; format: functional, organism-based; details: 48 h
[16] = tested on: Mammalian orthoreovirus 1; assay: Antiviral activity against Reovirus-1 infected in african green monkey Vero cells assessed as inhibition of viral replication; format: functional, organism-based
Sindbis virus [17] = assay: Antiviral activity against Sindbis virus infected in african green monkey Vero cells assessed as inhibition of viral replication; format: functional, organism-based
Coxsackievirus B4 [18] = assay: Antiviral activity against Coxsackie virus B4 infected in african green monkey Vero cells assessed as inhibition of viral replication; format: functional, organism-based
Punta Toro virus [19] = assay: Antiviral activity against Punta Toro virus infected in african green monkey Vero cells assessed as inhibition of viral replication; format: functional, organism-based
[20] = Selectivity index, ratio of minimum concentration required to cause microscopically detectable alteration in human HEL cells to EC50 for Herpes simplex virus-1 KOS; format: toxicity, cell-based; details: read-out: Selectivity Index
Method in brief: (§1)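 Cytotoxicity was taken as the concentration causing a microscopically detectable change in normal cell morphology (Vero or HEL). […] The selectivity index is the first divided by the second.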

[21] = Selectivity index, ratio of minimum concentration required to cause microscopically detectable alteration in human HEL cells to EC50 for Herpes simplex virus-2 G; format: toxicity, cell-based; details: read-out: Selectivity Index; method in brief: as §1
[22] = Selectivity index, ratio of minimum concentration required to cause microscopically detectable alteration in human HEL cells to EC50 for acyclovir-resistant TK deficient Herpes simplex virus-1 KOS; format: toxicity, cell-based; details: read-out: Selectivity Index; method in brief: as §1
[23] = Selectivity index, ratio of minimum concentration required to cause microscopically detectable alteration in human HEL cells to EC50 for acyclovir-resistant TK deficient Vaccina virus; format: toxicity, cell-based; details: read-out: Selectivity Index; method in brief: as §1
[24] = Selectivity index, ratio of minimum concentration required to cause microscopically detectable alteration in green monkey Vero cells to EC50 for Reovirus-1; format: toxicity, cell-based; details: read-out: Selectivity Index; method in brief: as §1
[25] = Selectivity index, ratio of minimum concentration required to cause microscopically detectable alteration in green monkey Vero cells to EC50 for Sindbis virus; format: toxicity, cell-based; details: read-out: Selectivity Index; method in brief: as §1
[26] = Selectivity index, ratio of minimum concentration required to cause microscopically detectable alteration in green monkey Vero cells to EC50 for sCoxsackie virus B4; format: toxicity, cell-based; details: read-out: Selectivity Index; method in brief: as §1
[27] = Selectivity index, ratio of minimum concentration required to cause microscopically detectable alteration in green monkey Vero cells to EC50 for Punta Toro virus; format: toxicity, cell-based; details: read-out: Selectivity Index; method in brief: as §1
Influenza A virus [28] = assay: Antiviral activity against influenza A virus H1N1 infected in MDCK cells assessed as protection against virus-induced cytopathogenicity at 100 ug/ml after 2 days; format: functional, organism-based
Method in brief: (§2)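 Infected MDCK cells were treated. […] N.A. means not active at the highest concentration tested or at a subtoxic concentration.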

Influenza A virus [29] = assay: Antiviral activity against Influenza A virus H3N2 infected in MDCK cells assessed as protection against virus-induced cytopathogenicity at 100 ug/ml after 2 days; format: functional, organism-based; method in brief: as §2
Influenza B virus [30] = assay: Antiviral activity against influenza B virus infected in MDCK cells assessed as protection against virus-induced cytopathogenicity at 100 ug/ml after 2 days; format: functional, organism-based; method in brief: as §2
MDCK = assay: (§3) Cytotoxicity against MDCK cells by MTS assay; format: cell-based, Canis lupus familiaris; details: dog, mdck
Method in brief: (§4)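 In Madin Darby canine kidney cells, the 50% cytotoxic concentration was derived from cell viability measured by the colorimetric formazan-based MTS assay.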

[31] = Cytotoxicity against MDCK cells assessed as minimum concentration required to cause microscopically detectable alteration after 2 days; format: cell-based, Canis lupus familiaris; details: dog, read-out: Activity
Influenza A virus [32] = assay: Antiviral activity against influenza A virus H1N1 infected in MDCK cells assessed as cell viability at 100 ug/ml after 2 days by MTS assay; format: functional, organism-based
Influenza A virus [33] = assay: Antiviral activity against Influenza A virus H3N2 infected in MDCK cells assessed as cell viability at 100 ug/ml after 2 days by MTS assay; format: functional, organism-based
Influenza B virus [34] = assay: Antiviral activity against influenza B virus infected in MDCK cells assessed as cell viability at 100 ug/ml after 2 days by MTS assay; format: functional, organism-based
[35] = as §3; format: cell-based, Canis lupus familiaris; details: dog, MDCK cells; method in brief: as §4
Influenza B virus [36] = assay: Antiviral activity against influenza B virus infected in MDCK cells assessed as protection against virus-induced cytopathogenicity after 2 days; format: functional, organism-based; method in brief: as §2
Influenza B virus [37] = assay: Antiviral activity against influenza B virus infected in MDCK cells assessed as cell viability after 2 days by MTS assay; format: functional, organism-based

O=c1c2ccccc2nc(-c2ccccc2)n1/N=C/c1ccccc1O
MCC at 48 h [1]: 100 µg/mL | EC50 (Human alphaherpesvirus 1 [2]): 1 µg/mL (≈ 2.93 µM) | EC50 (Human alphaherpesvirus 2): 1 µg/mL (≈ 2.93 µM) | EC50 [3]: 15 µg/mL (≈ 43.9 µM) | EC50 (Human alphaherpesvirus 1 [4]): 1 µg/mL (≈ 2.93 µM) | MCC at 48 h [5]: 100 µg/mL | EC50 (Human respirovirus 3): > 20 µg/mL | EC50 [6]: 10 µg/mL (≈ 29.3 µM) | EC50 (Sindbis virus [7]): 5 µg/mL (≈ 14.6 µM) | EC50 (Coxsackievirus B4 [8]): 10 µg/mL (≈ 29.3 µM) | EC50 (Punta Toro virus [9]): 3 µg/mL (≈ 8.79 µM) | CC50 [10]: 11.2 µg/mL (≈ 32.8 µM) | EC50 [11]: > 4 µg/mL | EC50 (Felid alphaherpesvirus 1): > 4 µg/mL | MCC at 48 h [12]: 4 µg/mL | EC50 [13]: > 0.8 µg/mL | EC50 (Coxsackievirus B4 [14]): > 0.8 µg/mL | EC50 [15]: > 0.8 µg/mL | inhibition [16]: Active | inhibition (Sindbis virus [17]): Active | inhibition (Coxsackievirus B4 [18]): Active | inhibition (Punta Toro virus [19]): Active | selectivity ratio [20]: 100 | selectivity ratio [21]: 100 | selectivity ratio [22]: 100 | selectivity ratio [23]: 125 | selectivity ratio [24]: 10 | selectivity ratio [25]: 20 | selectivity ratio [26]: 10 | selectivity ratio [27]: 33 | EC50 (Influenza A virus [28]): Not Active | EC50 (Influenza A virus [29]): Not Active | EC50 (Influenza B virus [30]): Not Active | CC50 (MDCK): 2.6 µg/mL (≈ 7.62 µM) | MCC at 48 h [31]: ≥ 0.8 µg/mL | EC50 (Influenza A virus [32]): Not Active | EC50 (Influenza A virus [33]): Not Active | EC50 (Influenza B virus [34]): Not Active

NC12CC3CC(CC(C3)C1)C2 [AMANTADINE]
CC50 [35]: > 1000 µg/mL | MCC at 48 h [31]: > 1000 µg/mL | EC50 (Influenza B virus [36]): Not Active | EC50 (Influenza B virus [37]): Not Active
